Experimental data from different studies.
Lines come from different studies, so protocols differ.
Target: Serine/threonine-protein kinase BRSK2 (BRSK2, Homo sapiens, UniProt Q8IWQ3)
Sequence (Q8IWQ3 1-736, as in one of the studies): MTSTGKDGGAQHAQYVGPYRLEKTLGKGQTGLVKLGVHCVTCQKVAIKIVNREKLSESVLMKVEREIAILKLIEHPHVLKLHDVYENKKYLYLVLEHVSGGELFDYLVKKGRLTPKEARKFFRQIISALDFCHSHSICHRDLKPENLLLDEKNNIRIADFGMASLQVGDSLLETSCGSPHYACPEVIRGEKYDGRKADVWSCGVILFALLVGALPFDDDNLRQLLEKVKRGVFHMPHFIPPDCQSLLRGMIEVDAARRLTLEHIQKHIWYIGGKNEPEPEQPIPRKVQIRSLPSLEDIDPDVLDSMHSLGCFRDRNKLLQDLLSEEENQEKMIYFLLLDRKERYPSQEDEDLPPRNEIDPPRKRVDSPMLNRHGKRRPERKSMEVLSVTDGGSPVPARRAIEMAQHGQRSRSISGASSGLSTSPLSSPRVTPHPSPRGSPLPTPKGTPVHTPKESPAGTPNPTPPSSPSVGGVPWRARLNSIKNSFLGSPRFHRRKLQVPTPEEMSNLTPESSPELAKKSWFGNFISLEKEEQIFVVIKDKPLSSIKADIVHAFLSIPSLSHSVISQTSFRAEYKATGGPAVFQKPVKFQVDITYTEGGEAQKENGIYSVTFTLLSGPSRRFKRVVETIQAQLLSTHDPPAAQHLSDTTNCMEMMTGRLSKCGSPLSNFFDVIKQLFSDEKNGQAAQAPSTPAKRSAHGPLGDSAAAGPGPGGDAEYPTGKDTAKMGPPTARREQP

`C[C@H]1CCN(c2nccc(-c3cnn4ncccc34)n2)C1` gave a remaining binding of 96% (binding; 1 µM).
With `CN(C)c1ncnc(-c2ccc3nc(Nc4cc(CN5CCN(C(=O)CC(F)(F)F)CC5)ccn4)[nH]c3c2)c1Cl` the remaining binding was 100% (cell-free assay, competition with immobilised ligand; 1 µM).
For `CN(C)c1nccc(-c2cnn3ncccc23)n1`, the remaining binding was 84% (binding; 1 µM).
For `C[C@H](c1ccnc(Nc2nc3ccc(-c4cc(N(C)C)ncn4)cc3[nH]2)c1)N1CCN(C(=O)CC(F)(F)F)CC1`, the remaining binding was 100% (cell-free assay, competition with immobilised ligand; 0.1 µM).
With `O=C(c1ccc(Nc2nccc(-c3cc4ccccc4s3)n2)cc1)N1CCC(N2CCCC2)CC1` the remaining binding was 91% (binding, competition with immobilised ligand; 1 µM).
`CN(C)c1nccc(-c2cnc3ncccn23)n1` has a remaining binding of 100% (binding; 1 µM).
The remaining binding of `O=C(Nc1c[nH]nc1C(=O)NC1CCNCC1)c1cc(F)cc(F)c1` is reported as 100% (binding, competition with immobilised ligand; 1 µM).
`O=C(NCCCN1CCOCC1)c1ccc(Nc2ncc(Cl)c(-c3ccc(Cl)s3)n2)cc1` has a remaining binding of 45% (binding, competition with immobilised ligand; 1 µM).
With `O=C(NS(=O)(=O)c1ccc(NCC2CCOCC2)c([N+](=O)[O-])c1)c1ccc(N2CCN(Cc3ccc(C(F)(F)F)cc3-c3ccc(Cl)cc3)CC2)cc1Oc1cnc2[nH]ccc2c1` the remaining binding was 87% (cell-free assay, competition with immobilised ligand; 1 µM).
With `FC(F)(F)Oc1cccc(-c2cnc3ccc(-c4ccncc4)nn23)c1` the remaining binding was 80% (cell-free assay, competition with immobilised ligand; 5 µM).
`CN(C)c1ncc(F)c(-c2cnn3ncccc23)n1` has a remaining binding of 100% (binding; 1 µM).
The remaining binding of `NS(=O)(=O)c1cc(NC(=O)Cc2ccccc2)ccc1Oc1cccc(Cl)c1` is reported as 91% (cell-free assay, competition with immobilised ligand; 1 µM).
`O=C(NCCCN1CCOCC1)c1ccc(Nc2nccc(-c3cc4ccccc4s3)n2)cc1` gave a remaining binding of 77% (binding, competition with immobilised ligand; 1 µM).
For `COc1ccc2cc(OCC3(C(=O)O)CN(C(=O)c4ccc(F)cc4)C3)ccc2c1`, the remaining binding was 100% (cell-free assay, competition with immobilised ligand; 1 µM).
For `N[C@@H]1CCN(c2nccc(-c3cnn4ncccc34)n2)C1`, the remaining binding was 100% (binding; 1 µM).
`COc1cc(-c2cn(C3CCc4ccccc4N(CC(F)(F)F)C3=O)nn2)ccc1-n1ccc(C)n1` (stereo not drawn) gave a remaining binding of 97% (cell-free assay, competition with immobilised ligand; 1 µM).
`F[C@@H]1CCN(c2nccc(-c3cnn4ncccc34)n2)C1` gave a remaining binding of 100% (binding; 1 µM).
For `C[C@@H](c1ccc(-n2cnc3c(N)ncnc32)cc1)N1CCc2nn(C)c(Cc3ccccc3)c2C1=O`, the remaining binding was 90% (binding, competition with immobilised ligand; 0.1 µM).
`C=CC(=O)N1CCC(C(=O)NCC(=O)N2CCN(c3nc(-c4cnc(N)nc4C(F)F)nc(N4CCOCC4)n3)CC2)CC1` has a remaining binding of 100% (binding, competition with immobilised ligand; 1 µM).
For `COc1cnc(Nc2cccc(S(N)(=O)=O)c2)nc1N1CCN(c2ccccc2)CC1`, the remaining binding was 100% (binding, competition with immobilised ligand; 1 µM).
`COc1ncc2cc3ccccc3nc2c1C#N` gave a remaining binding of 74% (cell-free assay, competition with immobilised ligand; 5 µM).
